Measured values published in ChEMBL document CHEMBL1153433, “Design and synthesis of 2-amino-4-methylpyridine analogues as inhibitors for inducible nitric oxide synthase and in vivo evaluation of [18F]6-(2-fluoropropyl)-4-methyl-pyridin-2-amine as a potential PET tracer for inducible nitric oxide synthase” (J Med Chem, 2009).

System: Lung
Experiment: Biodistribution in C57BL/6N mouse lung at 50 uCi/110 uL, iv after 2 hrs
Assay type: ADME, organism-based
Conditions: in vivo
Summary of the method: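 Untreated (control) male C57BL/6N mice aged 6-8 weeks. HPLC-purified tracer, ~50 μCi in 10% ethanol/saline, given i.v. via the tail vein. Mice were sacrificed at 5 min, 30 min, 1 h and 2 h post-injection. Tissues were removed, weighed and gamma-counted against diluted injectate standards. Data are %ID/g, mean ± SD, n = 4.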

Drug uptake: 0.15 % ID/g
SMILES: Cc1cc(N)nc(CC(C)[18F])c1 (stereo unspecified)
